One test relates to DNA. The test is described as follows: Binding affinity to Escherichia coli pUC18 DNA assessed as protection against DNase1-mediated cleavage at 250 to 700 uM preincubated for 30 mins followed by DNase1 addition measured after 5 mins by 1% agarose gel based UV-transilluminator analysis. The test is classed as nucleic-acid assay. A digest of the protocol: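 Linearized pUC18 plasmid DNA (100 ng) incubated with compound (250, 500, 700 μM) or controls (doxorubicin 100 μM; DAPI, methyl green, ampicillin 500 μM) for 30 min at 37 °C in ligation-like buffer. DNase I 0.0025 U added for 5 min at 37 °C, stopped with urea/EDTA buffer, resolved on 1% agarose and imaged under UV.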

Test [1] in a line: Antiproliferative activity against mouse 4T1 cells after 48 hrs by MTT assay. In general terms: Tetrazolium assays rely on reduction of a dye to a coloured formazan, in cell work by metabolically active cells.
In a further test the test system is HepG2. Briefly: Antiproliferative activity against human HepG2 cells at 10 uM after 48 hrs by MTT assay. The format is functional, cell-based. In short, it runs like this: (§1)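 Cells seeded and allowed to adhere overnight, then given compound from 10 mM DMSO stock; DMSO alone as vehicle control. Grown 48 h, MTT (5 mg/ml) added for 3 h, formazan dissolved in DMSO, absorbance read at 590 nm. % inhibition = (A control − A treated)/A control × 100; three independent biological replicates. Single-point screen at 10 μM; IC50 from three independent experiments.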

The subject of test [2] is DLD-1. The test is described as follows: Induction of apoptosis in human DLD1 cells assessed as early apoptotic cells at 5 uM after 48 hrs by Annexin V-FITC/propidium iodide staining-based flow cytometric method relative to control. The test is classed as functional. A digest of the protocol: (§2)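 DLD-1 cells exposed to 2.5, 5 and 10 μM for 48 h, harvested, washed in cold PBS and stained with Annexin V-FITC and PI in binding buffer at room temperature in the dark. Analysed by flow cytometry; early and late apoptotic fractions averaged from three independent experiments.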
Background: In flow cytometry, cells or beads pass a laser one at a time.

In test [3] the target is T1, DNA ligase (Enterobacteria phage T4) (UniProt P00970).
T1 sequence (whole entry): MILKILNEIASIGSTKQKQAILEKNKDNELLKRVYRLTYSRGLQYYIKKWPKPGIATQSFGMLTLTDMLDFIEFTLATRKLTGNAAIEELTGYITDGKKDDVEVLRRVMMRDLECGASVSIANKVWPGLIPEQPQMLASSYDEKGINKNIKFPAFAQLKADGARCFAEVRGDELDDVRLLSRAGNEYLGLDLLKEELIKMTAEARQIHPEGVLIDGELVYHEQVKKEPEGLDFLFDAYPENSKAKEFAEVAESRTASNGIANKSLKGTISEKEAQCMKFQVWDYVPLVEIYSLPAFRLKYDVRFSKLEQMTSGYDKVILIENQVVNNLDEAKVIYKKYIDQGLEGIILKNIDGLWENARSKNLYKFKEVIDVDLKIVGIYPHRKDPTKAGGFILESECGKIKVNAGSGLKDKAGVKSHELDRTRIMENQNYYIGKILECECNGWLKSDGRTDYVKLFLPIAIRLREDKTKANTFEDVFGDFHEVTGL
The test is described as follows: Inhibition of T4 DNA ligase at 10 uM using double strand nicked DNA as substrate at 3.125 to 50 uM after 30 mins in presence of ATP by acrylamide-based fluorescence-assay. The conditions noted are these: Tequatrovirus T4.

For test [4], the target named is DNA ligase 1 (Homo sapiens) (UniProt P18858). Briefly: Inhibition of human Lig1 at 10 uM using double strand nicked DNA as substrate after 30 mins in presence of ATP by acrylamide-based fluorescence-assay. In short, it runs like this: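 Cy3-labelled nicked duplex (52-mer annealed to 25- and 27-mers; 1 pmol) with purified hLigI (0.2 pmol) in 50 mM Tris-Cl pH 7.5, 10 mM MgCl2, 0.25 mg/mL BSA, 100 mM NaCl, 500 µM ATP. Compound at 10 μM; 30 min at 37 °C. Stopped with formamide/EDTA; ligated and unligated strands separated on 7 M urea/12% denaturing gel. Triplicate.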
Chain of DNA ligase 1 (Homo sapiens) (P18858 whole entry): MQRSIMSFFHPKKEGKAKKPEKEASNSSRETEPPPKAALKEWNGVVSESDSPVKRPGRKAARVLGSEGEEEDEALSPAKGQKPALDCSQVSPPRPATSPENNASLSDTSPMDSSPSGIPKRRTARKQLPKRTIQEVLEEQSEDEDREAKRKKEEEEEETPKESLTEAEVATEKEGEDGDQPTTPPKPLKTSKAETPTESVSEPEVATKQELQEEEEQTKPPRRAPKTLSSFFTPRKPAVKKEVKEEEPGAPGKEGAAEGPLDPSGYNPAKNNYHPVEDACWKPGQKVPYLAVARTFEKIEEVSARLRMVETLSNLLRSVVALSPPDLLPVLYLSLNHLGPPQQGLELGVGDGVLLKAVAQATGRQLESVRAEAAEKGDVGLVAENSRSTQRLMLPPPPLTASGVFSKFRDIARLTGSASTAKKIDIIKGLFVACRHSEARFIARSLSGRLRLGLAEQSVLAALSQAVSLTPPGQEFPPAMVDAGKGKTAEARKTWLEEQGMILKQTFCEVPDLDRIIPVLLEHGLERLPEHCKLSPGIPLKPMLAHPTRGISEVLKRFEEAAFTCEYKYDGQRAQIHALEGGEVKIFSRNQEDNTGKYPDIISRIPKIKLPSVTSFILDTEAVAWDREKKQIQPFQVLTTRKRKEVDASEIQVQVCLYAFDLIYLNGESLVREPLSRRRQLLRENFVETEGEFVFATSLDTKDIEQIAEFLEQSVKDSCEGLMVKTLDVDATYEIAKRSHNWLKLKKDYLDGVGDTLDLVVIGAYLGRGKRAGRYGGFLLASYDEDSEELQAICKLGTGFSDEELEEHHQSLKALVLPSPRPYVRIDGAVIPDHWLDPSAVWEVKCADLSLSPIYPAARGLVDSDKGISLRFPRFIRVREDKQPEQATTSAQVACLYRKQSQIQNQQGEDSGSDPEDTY

The test system of test [5] is DLD-1. Briefly: Induction of apoptosis in human DLD1 cells after 48 hrs by Annexin V-FITC/propidium iodide staining-based flow cytometric method. The format is functional, cell-based. A digest of the protocol:
as §2

In a further test the test system is HeLa. Briefly: Antiproliferative activity against human HeLa cells at 10 uM after 48 hrs by MTT assay. The format is functional, cell-based. A digest of the protocol:
as §1

Test [6] relates to DLD-1. Briefly: Antiproliferative activity against human DLD1 cells after 48 hrs by MTT assay. The format is functional, cell-based. The conditions noted are these: DLD-1, 48 h. A digest of the protocol:
as §1

The subject of the next test is HEK293. Briefly: Cytotoxicity against HEK293 cells after 48 hrs by MTT assay. The test is classed as cell-based. Particulars: Homo sapiens, HEK293, 48 h.

Active and inactive are the calls of the source. No cut-off for these calls is given here.

For orientation: IC50 means the midpoint of a concentration-inhibition curve. Broadly, the inhibition is the relative decrease from the control value, in per cent. For `Cc1[nH]c2ccccc2c1C1C(C#N)=C(N)Oc2c1cc(/C=C/C(=O)c1cccs1)cc2C(C)(C)C` (stereo not given), the result in the test on DNA was inactive. The results for the IC50 (in test [1]; in the test with DLD-1 [6]; in the test on HEK293) were 5.76 µM, 4.66 µM and 12.4 µM, respectively. Moreover, the result in the test with HepG2 and in the test with HeLa was Active. Moreover, the figures for the Activity in the test on DLD-1 [2] and with DLD-1 [5] were 17.38% and “Dose-dependent effect”, respectively. Moreover, the inhibition entry in [3] was “inactive”. The inhibition in test [4] is 69.4%.
